Test [1] has as its system PC-12. Put plainly: Protection against H2O2-induced mitochondrial dysfunction in rat PC12 cells assessed as change in mitochondrial membrane potential loss at 5 uM pretreated with compound followed by H2O2 addition by JC-1 staining based flow cytometry (reference value: 21.3 %). The class given is functional. In a few lines:
(§1)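 Mitochondrial membrane potential in PC12 cells pretreated with compound (5, 10, 20 μM), then exposed to H₂O₂ (200 μM) or 6-OHDA (150 μM). JC-1 staining, red-to-green fluorescence shift read by flow cytometry. Mean ± SD, n = 3.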
(A flow cytometer gives signals particle by particle.)

Test [2] relates to PC-12. As to the kind of experiment: Protection against 6-OHDA-induced oxidative damage in rat PC12 cells assessed as intracellular ROS level by measuring mean fluorescence intensity at 5 uM pretreated with compound followed by 6-OHDA stimulation by DCFH-DA staining based flow cytometry (reference value: 26327.34). It counts as functional.
Test [3] is described as follows: Antioxidant activity assessed as ABTS radical scavenging activity. The class given is functional.
The test system of test [4] is PC-12. Put plainly: Prevention of 6-OHDA-induced calcium overload in rat PC12 cells assessed as reduction in intracellular free calcium by measuring mean fluorescence intensity at 5 uM pretreated with compound followed by 6-OHDA addition measured after 24 hrs by Fluo-3AM based fluorescence assay (reference value: 6708.18%). It counts as functional.
Test [5] deals with BV-2. Put plainly: Antiinflammatory activity in mouse BV2 cells transfected with Nrf2 siRNA assessed as reduction in LPS-induced NO production at 20 uM pretreated with compound followed by LPS stimulation for 18 hrs.
For test [6], the system named is PC-12. Put plainly: Neuroprotective activity against 6-OHDA-induced cell damage in rat PC12 cells preincubated for 24 hrs followed by 6-OHDA treatment by MTT assay. The class given is functional, cell-based. The note with it: dose 5-20 µM. In short, it runs like this:
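PC12 cells pretreated 24 h with compound (5, 10, 20 μM), then H₂O₂ (200 μM) or 6-OHDA (150 μM); viability by MTT; mean ± SD, three independent experiments.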
(In general: Tetrazolium dyes change colour on reduction, which living cells bring about.)

The subject of test [7] is PC-12. As to the kind of experiment: Protection against 6-OHDA-induced mitochondrial dysfunction in rat PC12 cells assessed as change in mitochondrial membrane potential loss at 5 uM pretreated with compound followed by 6-OHDA addition by JC-1 staining based flow cytometry (reference value: 26.8 %). The class given is functional. In a few lines: as §1
Test [8] deals with PC-12. Put plainly: Protection against 6-OHDA-induced apoptosis in rat PC12 cells assessed as late apoptotic cells at 10 uM incubated for 24 hrs by annexin V FITC/propidium iodide staining based flow cytometry (reference value: 7.6 %). The class given is functional.
For test [9], the system named is PC-12. As to the kind of experiment: Protection against H2O2-induced apoptosis in rat PC12 cells assessed as viable cells at 10 uM incubated for 24 hrs by annexin V FITC/propidium iodide staining based flow cytometry (reference value: 79.3 %). The class given is functional. The note with it: read-out: Activity.
Test [10] addresses T1, Nuclear factor erythroid 2-related factor 2 (Mus musculus) (UniProt Q60795).
T1 sequence (whole entry): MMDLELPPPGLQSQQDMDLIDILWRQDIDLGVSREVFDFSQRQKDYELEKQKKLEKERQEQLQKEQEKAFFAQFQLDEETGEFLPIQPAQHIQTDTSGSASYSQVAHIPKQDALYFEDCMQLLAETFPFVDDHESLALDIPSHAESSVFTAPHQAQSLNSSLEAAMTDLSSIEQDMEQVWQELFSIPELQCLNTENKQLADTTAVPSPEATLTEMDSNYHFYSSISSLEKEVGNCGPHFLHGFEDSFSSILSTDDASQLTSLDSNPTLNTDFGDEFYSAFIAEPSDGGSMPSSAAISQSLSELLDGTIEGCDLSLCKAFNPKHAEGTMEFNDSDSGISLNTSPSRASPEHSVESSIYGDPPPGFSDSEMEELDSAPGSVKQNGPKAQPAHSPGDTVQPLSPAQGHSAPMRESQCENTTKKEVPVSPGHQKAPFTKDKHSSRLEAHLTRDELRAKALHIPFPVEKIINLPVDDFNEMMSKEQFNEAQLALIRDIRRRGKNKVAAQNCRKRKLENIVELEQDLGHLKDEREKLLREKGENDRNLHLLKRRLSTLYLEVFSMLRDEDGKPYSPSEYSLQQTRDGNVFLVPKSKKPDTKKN
As to the kind of experiment: Activation of Nrf2 in mouse BV2 cells assessed as upregulation of GCLM protein expression after 24 hrs by Western blot analysis. The class given is cell-based. The note with it: BV-2, filed as activator, dose 5-20 µM. In a few lines: (§2)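 BV2 microglia exposed to compound for 24 h over a concentration series; Nrf2, NQO1, HO-1, TrxR1, GCLM and GCLC protein levels read by Western blot.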
Background: In western blotting, separated proteins are transferred to a membrane and probed.

The test system of test [11] is PC-12. Put plainly: Protection against H2O2-induced apoptosis in rat PC12 cells assessed as viable cells at 5 uM incubated for 24 hrs by annexin V FITC/propidium iodide staining based flow cytometry (reference value: 79.3 %). The class given is functional. The note with it: read-out: Activity.
The subject of test [12] is PC-12. Put plainly: Prevention of H2O2-induced calcium overload in rat PC12 cells assessed as reduction in intracellular free calcium by measuring mean fluorescence intensity at 5 uM pretreated with compound followed by H2O2 addition measured after 24 hrs by Fluo-3AM based fluorescence assay (reference value: 17791.36%). The class given is functional.
Test [13] has as its target T1, Nuclear factor erythroid 2-related factor 2 (Mus musculus). Put plainly: Activation of Nrf2 in mouse BV2 cells assessed as decrease in LPS-induced NO production pretreated with compound followed by LPS stimulation after 18 hrs by Griess reagent based assay. The class given is cell-based. The note with it: BV-2, filed as activator, dose 5-20 µM. In short, it runs like this: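 BV2 microglia pretreated with compound, then LPS (1µg/mL) for 18 h; NO in medium measured by Griess method; mean ± SD, n = 3.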

Test [14] concerns PC-12. As to the kind of experiment: Protection against 6-OHDA-induced apoptosis in rat PC12 cells assessed as necrotic cells at 10 uM incubated for 24 hrs by annexin V FITC/propidium iodide staining based flow cytometry (reference value: 1.1 %). It counts as functional.
Test [15] relates to PC-12. As to the kind of experiment: Cytoprotective activity against H2O2-induced neurotoxicity in rat PC12 cells assessed as reduction in LDH release at 5 to 20 uM preincubated for 24 hrs followed by H2O2 treatment by LDH assay. The class given is functional, cell-based. The note with it: dose 5-20 µM. In a few lines: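 PC12 cells pretreated with compound (5, 10, 20 μM) for 24 h, then H₂O₂ or 6-OHDA; membrane damage read as LDH leakage; mean ± SD of three independent experiments.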

Test [16] concerns PC-12. Put plainly: Protection against 6-OHDA-induced mitochondrial dysfunction in rat PC12 cells assessed as change in mitochondrial membrane potential at 10 uM pretreated with compound followed by 6-OHDA addition by JC-1 staining based flow cytometry (reference value: 73.2 %). It counts as functional. In a few lines:
as §1

Test [17] has as its target T1, Nuclear factor erythroid 2-related factor 2 (Mus musculus). As to the kind of experiment: Activation of Nrf2 in mouse BV2 cells assessed as upregulation of HO-1 protein expression after 24 hrs by Western blot analysis. The class given is cell-based. The note with it: BV-2, filed as activator, dose 5-20 µM. In short, it runs like this:
as §2

In test [18] the test system is PC-12. Put plainly: Protection against 6-OHDA-induced oxidative damage in rat PC12 cells assessed as intracellular ROS level by measuring mean fluorescence intensity at 10 uM pretreated with compound followed by 6-OHDA stimulation by DCFH-DA staining based flow cytometry (reference value: 26327.34). The class given is functional.
Test [19] concerns PC-12. As to the kind of experiment: Protection against 6-OHDA-induced mitochondrial dysfunction in rat PC12 cells assessed as change in mitochondrial membrane potential at 5 uM pretreated with compound followed by 6-OHDA addition by JC-1 staining based flow cytometry (reference value: 73.2 %). The class given is functional. In short, it runs like this:
as §1

The subject of test [20] is BV-2. As to the kind of experiment: Antiinflammatory activity in mouse BV2 cells transfected with control siRNA assessed as inhibition of LPS-induced IL-6 production at 20 uM pretreated with compound followed by LPS stimulation for 18 hrs.

Structures are written as SMILES. Calls of active or inactive are those of the source. The rule behind the calls is not given here.

In the case of `CCN(C)C(=O)N1CCN(C(=O)/C=C/c2ccc(F)cc2)C1=O`, the Activity in test [1] is 13.2%; in [6], “Dose-dependent effect”; in [7], 20.5%; in [8], 6.3%; in test [10], “Dose-dependent effect”; in test [13], “Dose-dependent effect”. Also, the Activity in [14] is 1%; in [16] it was 83.6%; in test [17], “Dose-dependent effect”; in test [19], 79.4%. The Flu intensity in test [2] was determined as 18168.07; in test [4], 4910.91; in test [12], 8721.73; in test [18], 12110.88. The result in test [3] and in test [5] was inactive. Also, the viability at 10 µM in test [9] turned out to be 92.4%. Besides, the viability at 5 µM in [11] worked out at 84.1%. The result in test [15] and in [20] was Active.

These data come from ChEMBL document CHEMBL4732088, “Identification and optimization of piperlongumine analogues as potential antioxidant and anti-inflammatory agents via activation of Nrf2” (Eur J Med Chem, 2021).
